Source: PubChem BioAssay (several laboratories)
This is a sample that favours compounds with a hit; in the whole collection about 1.7% have one here.
Rpn11 inh: blocks the human proteasome subunit Rpn11. O00487. human 26S proteasome, Ub4-pepOG fluorescence polarization; 20S core pre-blocked with epoxomicin. inhibition, % at 20 µM. 360,000 tested, 0.59% active;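 active = inhibition at 20 µM, scaled to each plate's controls, above about 33%, limit read from the data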
Target sequence (O00487 whole entry, looked up): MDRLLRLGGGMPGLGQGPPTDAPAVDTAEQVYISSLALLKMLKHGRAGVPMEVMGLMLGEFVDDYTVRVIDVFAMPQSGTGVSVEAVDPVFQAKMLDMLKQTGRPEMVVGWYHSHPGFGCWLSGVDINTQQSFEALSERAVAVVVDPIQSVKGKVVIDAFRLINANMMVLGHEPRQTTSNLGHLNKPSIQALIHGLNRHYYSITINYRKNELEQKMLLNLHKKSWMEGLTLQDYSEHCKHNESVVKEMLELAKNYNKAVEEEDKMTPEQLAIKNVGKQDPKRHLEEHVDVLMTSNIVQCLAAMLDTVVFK
IDE cell inh: inhibitors of human insulin-degrading enzyme in cells. HEK cells, FAbetaB cleavage, fluorescence polarization. AID 434962. inhibition, % at 5.59 µM. P14735. 320,000 tested, 0.41% active;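 active = percent inhibition above the average of all tested compounds plus 3 SD, set per screening campaign, cut at about 16% in these data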;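 also: IDE supplied by intact live HEK cells; FP after avidin binding of uncleaved biotin substrate so inhibition keeps polarization high; 0% = DMSO wells and 100% = 60 µM reference IDE inhibitor Ii1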
IDE act: activators of human insulin-degrading enzyme in cells | 340,000 tested, 0.073% active | HEK cells, FAbeta-B cleavage, fluorescence polarization; 0% vehicle, 100% cell-free pure enzyme wells | activation, % at 5.96 µM | AID 493087;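 active = activation above the mean of all tested compounds plus 3 SD, set per screening campaign, cut at about 17% in these data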
CSN inh: inhibitors of human CSN-mediated cullin deneddylation; Q92905; Purified CSN, SCF-Nedd8-OG deneddylation, fluorescence polarization; inhibition, % at 12.5 µM; 360,000 tested, 0.38% active; AID 651999;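 active = pattern-corrected inhibition above about 35%, with an unprinted fluorescence ratio check between 0.5 and 1.5, limit read from the data, passing the limit was not always enough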;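 also: 0% = enzyme with substrate and 100% = substrate without enzyme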
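Assay system: HEK293T-derived human Csn5 enzyme; quantity: 0.24 nM enzyme; medium: Tris/NaCl/DTT buffer, pH 7.5; also added: substrate SCFSkp2-Nedd8OG, 10 nM; doses: 12.5 µM compound; schedule: 90 min reaction at room temperature; signal: FP; read-out: % inhibition of substrate cleavage by Csn5; benchmarks: substrate-only high control, full reaction low control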
TPT1 inhibitor: blocks Candida albicans tRNA 2'-phosphotransferase; inhibition, % at 5 µM; 300,000 tested, 0.81% active; recombinant caTPT1, FP RNA substrate dephosphorylation;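 active = inhibition above the mean of all tested compounds plus 3 SD, set per screening campaign, cut at about 24% in these data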;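 also: plate controls were DMSO alone for no effect and ferristatin control at 100 nM for full effect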
HNF4A DNA FP: change in binding of human HNF4 alpha to DNA | activity change, % at 10 µM | P41235 | 360,000 tested, 0.3% active | HNF4a-FITC DNA binding, fluorescence polarization, 1 h; in the data active = activity change above about 30%, passing the limit was not always enough
Target sequence (P41235 whole entry, looked up): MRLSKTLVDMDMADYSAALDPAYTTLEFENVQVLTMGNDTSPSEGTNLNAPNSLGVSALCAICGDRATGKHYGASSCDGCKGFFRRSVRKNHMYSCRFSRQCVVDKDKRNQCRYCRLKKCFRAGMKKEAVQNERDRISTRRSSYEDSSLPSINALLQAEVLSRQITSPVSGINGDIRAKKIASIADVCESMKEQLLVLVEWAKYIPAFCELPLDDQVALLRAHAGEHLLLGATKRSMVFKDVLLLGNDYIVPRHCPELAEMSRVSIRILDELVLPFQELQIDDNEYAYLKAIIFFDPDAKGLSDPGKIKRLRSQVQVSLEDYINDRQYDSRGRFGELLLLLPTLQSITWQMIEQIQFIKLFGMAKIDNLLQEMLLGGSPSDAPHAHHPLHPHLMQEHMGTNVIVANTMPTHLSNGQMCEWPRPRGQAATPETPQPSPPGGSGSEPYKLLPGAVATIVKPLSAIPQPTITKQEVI
IDE inh confirm: cellular human IDE inhibition, confirmation; AID 435028; 1,200 tested, 51% active; inhibition, % at 5.59 µM; HEK cells, FAbetaB cleavage, fluorescence polarization; shares compounds with IDE cell inh;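 active = mean inhibition across triplicate wells above the cutoff set by the earlier primary insulin-degrading enzyme screen, cut at about 16% in these data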;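 also: 0% = DMSO wells and 100% = 60 µM reference IDE inhibitor Ii1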
HEK293 tox: kills HEK cells in IDE inhibitor counter-screen. shares compounds with IDE cell inh. HEK293 cytotoxicity, ATP luminescence. inhibition, % at 5.59 µM. 1,200 tested, 28% active. AID 449730; in the data active = inhibition above about 22%;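 also: 0% = vehicle wells and 100% = reference cytotoxic drug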
IDE FP artifact: fluorescence interference counter-screen for IDE inhibitors. shares compounds with IDE cell inh. IC50, µM. 30 tested, under 10 active. FP counterscreen for fluorescent artifacts, IDE probe project; call rule not given here
Active calls of the source: *; · = no result given.

SMILES | Rpn11 inh | IDE cell inh | IDE act | CSN inh | TPT1 inhibitor | HNF4A DNA FP | IDE inh confirm | HEK293 tox | others
CN1CCN(S(=O)(=O)c2cccc(C(=O)N(C)CC(=O)Nc3ccc(Cl)c(Cl)c3)c2)CC1 | 2.8 | · | 2.3 | 0.9 | · | 0.4 | · | ·
Cc1cc([N+](=O)[O-])cc(C)c1OCC(=O)N/N=C/c1ccc(OC(=O)c2ccccc2)cc1 | 11.2 | 19.6* | -25.1 | -0.3 | 1.2 | 1.5 | 5.8 | 8.0
Cc1ccc(NC(=O)Cn2sc3nc(C)cc(C)c3c2=O)c(Cl)c1 | -0.5 | 53.7* | -62.7 | 2.4 | 6.0 | 1.9 | 11.2 | 26.6*
CCCCCCCCNS(=O)(=O)CCNCc1ccccc1OC | -3.9 | · | 2.2 | -2.7 | · | 0.4 | · | ·
C#CCOCCOCCOCCNc1nc(N2CCN(C(=O)[C@H]([C@@H](C)CC)n3cc([C@@H](N)CC(C)C)nn3)CC2)nc(N2CCN(C(=O)[C@H](Cc3ccc(O)cc3)n3cc([C@@H](N)C(C)CC)nn3)CC2)n1 (stereo not given in full) | -0.3 | 16.1* | 0.6 | -3.9 | -4.1 | 3.9 | 3.3 | 6.4
CCCc1nnc(NC(=O)Nc2ccc(OC)cc2)s1 | 1.8 | -0.3 | -5.4 | -0.6 | 1.9 | -1.1 | · | ·
CCCC[n+]1c(C)sc2cc(OC)ccc21 | 5.1 | 18.0* | -1.5 | -4.4 | -2.0 | 5.7 | 6.4 | 5.1
CS(=O)(=O)Oc1ccc2c(c1)O/C(=C\c1cccc([N+](=O)[O-])c1)C2=O | 0.8 | · | 4.6 | -0.3 | · | 2.0 | · | ·
C=CCn1c(SCC(=O)N2CCN(C(=O)c3ccco3)CC2)nc2sc(CC)cc2c1=O | 1.5 | 21.0* | -14.1 | 2.8 | -1.0 | -1.6 | 9.9 | 8.2
CCOc1cccc2sc(Nc3nc4ccc(NC(C)=O)cc4s3)nc12 | 9.2 | 32.5* | -27.7 | -3.7 | -3.9 | -4.3 | 14.6 | 89.0*
CC1(C(=O)Nc2ccc3nc[nH]c3c2)CCN1C(=O)C1(c2ccccc2)CCCC1 (stereo not given) | 2.3 | · | · | -2.8 | · | 2.2 | · | ·
O=C(Nc1ccc2ccccc2c1)c1ccc2[nH]c(=O)c(=O)[nH]c2c1 | -8.6 | 20.2* | -18.9 | 7.4 | 0.9 | 1.2 | 12.6 | 9.6
O=C(CSc1nnc(-c2cccc(Cl)c2)n1Cc1ccco1)Nc1ccc2c(c1)OCCO2 | · | · | · | · | · | · | · | · | IDE FP artifact=>54.7
Cc1csc2ncnc(NNC(=O)c3ccc(Cl)cc3)c12 | 1.9 | 17.3* | -0.9 | 0.4 | -8.7 | 5.3 | 5.5 | 33.7*
Cc1cccc(Nc2nc(N)c(C#N)c(CC#N)c2C#N)c1 | 12.9 | 25.8* | -7.4 | 4.6 | 0.6 | -4.8 | 18.9* | 12.7
CS(=O)(=O)n1c2ccccc2c(=O)n1-c1ccccc1CCl | 14.5 | · | · | 4.8 | · | -2.9 | · | ·
Cc1cccc(Nc2nc(C)cc(C)c2C#N)c1 | -3.8 | -0.4 | 2.6 | -1.9 | -3.6 | -2.5 | · | ·
CC(=O)N(C(C)=O)c1nc(-c2ccccc2)cn1/N=C/c1ccccc1 | -0.8 | 24.8* | -25.2 | 7.4 | -2.9 | -0.5 | 20.0* | 16.9
Cc1cc(SCC(=O)O)nc2ccccc12 | -2.8 | -5.0 | 7.0 | -3.4 | 1.6 | -0.9 | · | ·
CCCCNc1ccc(C(CC(N)=O)NC(=O)Cc2cccc3ccccc23)cc1[N+](=O)[O-] (stereo not given) | 24.8 | -3.9 | 4.4 | 4.5 | 12.6 | 10.3 | · | ·
CC(CC(=O)c1ccccc1)=NCCCN=C(C)CC(=O)c1ccccc1 | -19.2 | · | · | 1.6 | · | 3.8 | · | ·
O=C(NCCN1CCOCC1)c1ccc(-c2ccccc2)cc1 | 3.2 | 18.6* | -14.8 | 2.9 | 0.1 | 4.2 | 4.3 | 7.2
COc1cc(F)ccc1-c1csc(C(C)(O)c2ccccc2)n1 (stereo not given) | -1.2 | · | · | 2.5 | · | 0.5 | · | ·
COc1cccc(/C=C2\Oc3cc(OCC(=O)N4CCCCC4)ccc3C2=O)c1OC | 2.2 | 2.6 | -0.6 | 1.8 | -2.6 | -3.2 | · | ·
Cc1c(Br)c(=O)oc2c(Br)c(O)ccc12 | 1.6 | -0.2 | 2.4 | -4.8 | 0.9 | 2.7 | · | ·
SMILES | Rpn11 inh | IDE cell inh | IDE act | CSN inh | TPT1 inhibitor | HNF4A DNA FP | IDE inh confirm | HEK293 tox | others
Cn1c(SCc2nc3ccccc3[nH]2)nnc1-c1ccccn1 | 3.9 | 8.2 | 6.0 | 0.4 | -6.9 | -0.4 | · | ·
CC(C)CNc1ncnc2c1ncn2[C@H]1CN(Cc2cccs2)C[C@@H](CO)O1 | -4.4 | · | · | -6.2 | · | -1.0 | · | ·
CC[C@]12C(=O)N(C)C[C@H]([C@@H]3C(=O)N(C)C(=O)[C@@H]31)N2C(=O)c1ccccc1 | 1.0 | · | 5.3 | -0.2 | · | -1.1 | · | ·
O=C1c2c(-c3ccc(Br)cc3)noc2CCN1Cc1cn(C2CCCC2)nn1 | · | · | · | 2.8 | · | 2.1 | · | ·
COc1ccc(C(C#N)=Cc2ccccc2OC)cc1 | -2.7 | · | · | 2.2 | · | 0.4 | · | ·
C=CCn1c(O)c(N=NC(=S)Nc2cccc(OC)c2)c2ccccc21 | 6.6 | 18.7* | -5.9 | 1.3 | -2.3 | 3.0 | 7.2 | 81.7*
CS(=O)(=O)Oc1ccc2c(c1)O/C(=C\C=C\c1ccccc1)C2=O | 1.7 | 33.0* | -10.8 | 1.0 | 1.1 | 3.3 | 17.9* | 15.6
Fc1ccc(-c2ccnc(=S)[nH]2)cc1 | -3.0 | 39.6* | -23.9 | 4.0 | 1.2 | -3.2 | 7.6 | 12.1
O=C(NN=Cc1ccc2c(c1)CCN2)c1cccs1 | -5.0 | · | · | 4.9 | · | -2.7 | · | ·
CCC(=O)Nc1nc2ccc(NC(C)=O)cc2s1 | 1.9 | 3.9 | -0.9 | -0.2 | -2.1 | 0.7 | · | ·
O=C1Nc2ccccc2/C1=C/c1cnc(-c2ccccc2)[nH]1 | -6.7 | 32.3* | -31.6 | 6.0 | -31.0 | -19.9 | 29.7* | 8.9
CC(C)(C)C(C(=O)NCc1ccccc1)N1CCN(CCN2CCOCC2)CC1 (stereo not given) | · | · | · | -1.2 | · | 2.4 | · | ·
Cc1ccc(-n2sc3ccccc3c2=O)cc1S(=O)(=O)N1CCCCC1 | 9.4 | 82.9* | -30.2 | -3.5 | 1.9 | -2.1 | 25.4* | 20.5
N#CC1=C(S)N=C(N)C(c2nc(-c3ccccc3)cs2)C12CCCC2 (stereo not given) | 25.5 | 20.1* | -10.3 | 13.0 | 4.9 | 7.9 | 8.6 | 6.4
Cc1cc(C)c2c(=O)n(CC(=O)Nc3ccc(Cl)cc3)sc2n1 | -1.8 | 46.1* | -57.5 | 2.4 | 4.6 | 2.5 | 8.9 | 75.7*
CCCCNC(=O)COC(=O)c1c2c(nc3ccccc13)CCC2 | -3.0 | 2.8 | -2.7 | 4.8 | -0.1 | -10.6 | · | ·
CCc1ccc(C(O)c2ncc(-c3cccc(F)c3)[nH]2)cc1 (stereo not given) | -0.2 | · | · | 5.2 | · | 1.5 | · | ·
